Compound activity: PubChem, several laboratories
TPT1 inh: Candida albicans TPT1 enzyme inhibitors, primary screen, biochemical, fluorescence polarization; actives 0.81% (n = 300,000); inhibition, % at 5 µM; recombinant caTPT1, FP RNA substrate dephosphorylation; AID 1962, 2009; tRNA 2'-phosphotransferase TPT1 (Candida albicans SC5314);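 active = inhibition above the mean of all tested compounds plus 3 SD, set per screening campaign, cut at about 24% in these data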;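 also: plate controls were DMSO alone for no effect and ferristatin control at 100 nM for full effect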
HNF4A DNA FP: change in binding of human HNF4A to DNA, primary screen, biochemical, fluorescence polarization, FITC-DNA; Hepatocyte nuclear factor 4-alpha (Homo sapiens), P41235; 1 h; activity change, % at 10 µM; actives 0.3% (n = 360,000); AID 1224865, 2016; in the data active = activity change above about 30%, passing the limit was not always enough
IDE cell inh: human IDE inhibitors in live cells, primary screen, fluorescence polarization, HEK cells, FAbetaB substrate; Insulin-degrading enzyme (Homo sapiens), P14735; FAbetaB cleavage; inhibition, % at 5.59 µM; actives 0.41% (n = 320,000); AID 434962, 2010;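 active = percent inhibition above the average of all tested compounds plus 3 SD, set per screening campaign, cut at about 16% in these data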;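 also: IDE supplied by intact live HEK cells; FP after avidin binding of uncleaved biotin substrate so inhibition keeps polarization high; 0% = DMSO wells and 100% = 60 µM reference IDE inhibitor Ii1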
CSN deneddyl inh: inhibitors of CSN-mediated cullin deneddylation, primary screen, biochemical, fluorescence polarization, uHTS; Purified CSN, SCF-Nedd8-OG deneddylation; actives 0.38% (n = 360,000); inhibition, % at 12.5 µM; COP9 signalosome complex subunit 5 (Homo sapiens), Q92905;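 active = pattern-corrected inhibition above about 35%, with an unprinted fluorescence ratio check between 0.5 and 1.5, limit read from the data, passing the limit was not always enough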;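 also: 0% = enzyme with substrate and 100% = substrate without enzyme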
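Test system: purified human Csn5 enzyme expressed in HEK293T cells. Amount: 0.24 nM enzyme. Reagent: SCFSkp2-Nedd8OG substrate at 10 nM final. Schedule: 90 min incubation of compound, enzyme and substrate at room temperature. Detection: fluorescence polarization. Read-out: % inhibition of substrate cleavage by Csn5.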
Rpn11 block: Rpn11 (PSMD14) deubiquitinase inhibitors, primary screen, biochemical, fluorescence polarization, uHTS; 26S proteasome non-ATPase regulatory subunit 14 (Homo sapiens), O00487; human 26S proteasome, Ub4-pepOG fluorescence polarization; 20S core pre-blocked with epoxomicin; calls only at 20 µM; actives 0.59% (n = 360,000);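 active = inhibition at 20 µM, scaled to each plate's controls, above about 33%, limit read from the data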
IDE cell activ: human IDE activators in live cells, primary screen, fluorescence polarization, HEK cells, FAbeta-B substrate; Insulin-degrading enzyme (Homo sapiens), P14735; FAbeta-B cleavage; 0% vehicle, 100% cell-free pure enzyme wells; activation, % at 5.96 µM; actives 0.073% (n = 340,000); AID 493087, 2011;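 active = activation above the mean of all tested compounds plus 3 SD, set per screening campaign, cut at about 17% in these data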
Rpn11 inh conf: Rpn11 (PSMD14) deubiquitinase inhibitors, confirmation, biochemical, fluorescence polarization, single concentration; shares compounds with Rpn11 block; purified human 26S proteasome, Ub4-pepOG fluorescence polarization; proteasome pretreated with epoxomicin; inhibition, % at 20 µM; actives 29% (n = 1,900)
MMP-2 inh: MMP-2 enzyme inhibition, confirmation, counter-screen for RPN11 inhibitor project, biochemical, fluorescence, single concentration; shares compounds with Rpn11 block; recombinant MMP-2, FRET peptide cleavage fluorescence; inhibition, % at 20 µM; actives 4% (n = 1,900); AID 602330, 2012;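 also: human MMP-2 activated beforehand with APMA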
Target sequence (P08253 whole entry, looked up): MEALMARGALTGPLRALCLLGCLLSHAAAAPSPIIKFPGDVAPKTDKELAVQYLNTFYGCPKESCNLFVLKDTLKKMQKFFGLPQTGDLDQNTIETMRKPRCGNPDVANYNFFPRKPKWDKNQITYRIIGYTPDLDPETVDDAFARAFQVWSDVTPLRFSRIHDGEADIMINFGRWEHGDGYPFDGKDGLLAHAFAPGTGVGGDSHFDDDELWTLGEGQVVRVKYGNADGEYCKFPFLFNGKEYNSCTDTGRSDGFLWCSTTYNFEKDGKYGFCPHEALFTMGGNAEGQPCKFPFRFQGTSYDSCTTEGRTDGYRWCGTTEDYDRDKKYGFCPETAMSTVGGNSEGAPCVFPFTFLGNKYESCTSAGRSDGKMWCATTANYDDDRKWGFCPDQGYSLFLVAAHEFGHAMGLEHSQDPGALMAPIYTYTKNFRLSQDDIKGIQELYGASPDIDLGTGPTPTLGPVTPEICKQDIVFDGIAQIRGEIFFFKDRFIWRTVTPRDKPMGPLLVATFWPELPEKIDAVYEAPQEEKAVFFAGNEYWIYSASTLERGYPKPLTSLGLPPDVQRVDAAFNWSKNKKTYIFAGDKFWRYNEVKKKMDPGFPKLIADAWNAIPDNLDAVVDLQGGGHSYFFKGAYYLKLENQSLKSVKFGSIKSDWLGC
Thrombin inh: bovine thrombin protease inhibition, confirmation, counter-screen for Rpn11 inhibitor project, biochemical, fluorescence polarization, single concentration. bovine thrombin cleavage of Ub4-pepOG. shares compounds with Rpn11 block. inhibition, % at 20 µM. actives 13% (n = 1,900);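 active = mean inhibition at least 40% at 20 µM, or signal 3 deviations below plate average, so some actives read negative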;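 also: plate controls were thrombin with DMSO for no effect and buffer wells lacking thrombin for full effect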
* = called active by the depositor; i = inactive; x = no result shown; + = active, no number. Hits are enriched below; roughly 1.7% of the tested compounds scored in any of these assays. Rule as the data show it, unless noted: active = inhibition above about 40%; inactive = the rest.

SMILES | TPT1 inh | HNF4A DNA FP | IDE cell inh | CSN deneddyl inh | Rpn11 block | IDE cell activ | Rpn11 inh conf | MMP-2 inh | Thrombin inh
Cc1ccc2nc(SCC(=O)Nc3ccccc3N3CCOCC3)c(C#N)cc2c1 | -2.5 | -0.7 | 5.6 | 5.2 | i | -1.3 | x | x | x
NC(=O)COc1ccc(/C=N\NC(=O)c2ccc(-c3ccccc3)cc2)cc1 | -2.0 | 5.3 | 1.0 | 27.0 | + | 2.3 | 3.0 | -10.2 | -1.8
CC1CN(S(=O)(=O)c2ccc(C(=O)Nc3ccc(S(=O)(=O)Nc4ncccn4)cc3)cc2)CC(C)O1 (configuration not stated) | -1.3 | -1.2 | 4.0 | -6.0 | i | 5.8 | x | x | x
CC(c1nnc(SCC(=O)Nc2cc([N+](=O)[O-])ccc2F)n1Cc1ccccc1)N(C)C (configuration not stated) | 0.7 | -1.2 | -0.3 | 4.5 | i | -2.0 | x | x | x
CC1C(=O)N(Cc2cn(Cc3ccco3)nn2)CCS(=O)(=O)N1Cc1ccc(-c2cccnc2)cc1 (configuration not stated) | x | -2.8 | x | 9.6 | + | x | -2.6 | 22.8 | 12.7
CC(C)(C)c1ccc(C(=O)OC/C(O)=C(\C#N)c2nc3ccccc3s2)cc1 | 1.2 | -1.4 | -4.6 | 7.4 | i | -2.4 | x | x | x
COc1ccccc1CNC(=O)C(=O)NCCC1CCCCN1S(=O)(=O)c1ccc(C)cc1 (configuration not stated) | 1.3 | 0.2 | 7.6 | -2.1 | i | 1.3 | x | x | x
CCOc1ccc2nc(SCC(=O)N3c4ccccc4Sc4ccccc43)c(C#N)cc2c1 | 23.1 | 3.0 | 7.9 | -3.2 | + | 0.3 | 8.6 | -28.5 | -2.1
O=C(Nc1cccc(C(F)(F)F)c1)c1ccc(Cn2cc(Br)cn2)o1 | -1.5 | 0.4 | 12.7 | 0.6 | i | -6.5 | x | x | x
Cc1cc(SCC(=O)c2ccc(Cl)cc2)nc(=O)[nH]1 | 7.3 | 8.0 | 0.1 | 8.2 | + | -0.2 | 0.7 | -13.9 | -6.5
COc1ccccc1NC(=O)c1sc2nc3n(c(=O)c2c1C)CCC3 | -1.9 | 4.9 | 1.6 | 2.1 | i | 7.9 | x | x | x
COc1ccc(N2C(=O)c3ccc(NC(C)=O)cc3C2=O)cc1 | 0.3 | 27.9 | -2.2 | 3.2 | + | 6.8 | -18.4 | 31.4 | -22.0
C=CCn1c2ccccc2c2nnc(SCC(N)=O)nc21 | 0.2 | 4.0 | 1.6 | -2.8 | + | -0.2 | -4.3 | -29.6 | -1.1
CC1=C(C(=O)Nc2ccc(F)cc2)C(c2ccncc2)C2=C(CCCC2=O)N1 (configuration not stated) | 2.6 | 0.7 | -0.9 | -4.3 | i | -0.1 | x | x | x
O=C(O)CN1C(=O)/C(=C\c2cc(Br)ccc2OCc2ccccc2F)SC1=S | -3.3 | -3.0 | 3.2 | 29.6 | i | 2.6 | x | x | x
CSc1nc(C)c(Cc2ccccc2)c(=O)[nH]1 | 1.1 | -4.5 | 6.3 | 5.8 | i | 2.2 | x | x | x
CC(C)CCOc1ccc(/C=N/N2C(=O)CSC2=S)cc1 | 2.8 | 0.5 | -2.9 | 3.7 | + | 1.5 | -10.7 | 32.2 | -9.4
CCc1ccc(NC(=O)CCc2nc3sc4c(c3c(=O)[nH]2)CCCC4)cc1 | 14.5 | 10.9 | 0.2 | 2.2 | + | -9.2 | 55.4* | 3.5 | 34.1
CCn1cc(C(=O)Nc2cccc(C)c2)c(=O)c2ccc(C)nc21 | -4.2 | x | 0.1 | x | x | x | x | x | x
CN(C)C(C(=O)Nc1cc(Cl)cc(Cl)c1)c1ccccc1 (configuration not stated) | -1.1 | 4.2 | -3.3 | -13.0 | i | 2.9 | x | x | x
CCc1ccccc1OCC(=O)Nc1ccc(N2CCCC2)cc1C | x | 51.6* | x | 20.1 | + | -3.3 | 43.4* | -0.5 | 29.6
O=C(Nc1ccc(F)cc1)Nc1nnc(-c2ccncc2)s1 | -3.1 | -0.8 | -0.3 | 16.9 | + | -1.7 | 41.3* | -2.5 | 3.2
Cc1cccc2c1c1ccc3c(c1n2C)C(=O)C=CC3=O | x | 18.3 | x | 12.4 | + | -0.3 | 12.4 | -1.4 | 11.5
C=CCN(c1nc(C)cc(OC)n1)S(=O)(=O)c1ccccc1 | -4.0 | 1.6 | 7.2 | 0.5 | i | 4.7 | x | x | x
Cc1cccc(-n2c(C)cc(/C=C3/C(=N)N4C(c5ccccc5)=CSC4=NC3=O)c2C)c1 | -0.8 | 24.9 | 0.8 | 2.2 | + | 3.0 | -5.7 | -37.0 | -26.5
SMILES | TPT1 inh | HNF4A DNA FP | IDE cell inh | CSN deneddyl inh | Rpn11 block | IDE cell activ | Rpn11 inh conf | MMP-2 inh | Thrombin inh
C/C(=C1/SC(=S)N(CCC(=O)O)C1=O)c1ccc(O)cc1 | 1.5 | 2.2 | 2.1 | -2.0 | i | 8.3 | x | x | x
O=C(c1cnn(Cc2ccccc2)c1)N1CCN(S(=O)(=O)/C=C/c2ccccc2)CC1 | x | 0.2 | -4.3 | 1.2 | i | -1.8 | x | x | x
O=C(Cn1nnc(-c2ccccc2)n1)N=Nc1c(O)[nH]c2ccccc12 | 0.4 | -4.3 | 3.0 | 7.8 | + | 5.1 | -4.5 | 14.7 | -18.6
COc1ccc(Nc2nc(-c3cccs3)cs2)c(OC)c1 | 1.3 | 9.9 | 7.0 | -3.2 | + | -4.2 | -15.2 | -10.6 | -7.4
CCn1c2ccccc2c2cc(/C=N/NC(=O)c3cccc(C)c3)ccc21 | 0.5 | 7.4 | 1.4 | 45.3* | + | 4.9 | 1.9 | 3.9 | -11.8
CCOC(=O)c1c(NC(=O)Cc2ccccc2)sc2c1CCN(C)C2 | -0.3 | -3.0 | 0.0 | 1.5 | i | -3.8 | x | x | x
O=C(N/N=C/c1ccco1)c1ccc2nc[nH]c2c1 | 2.6 | -2.5 | -2.8 | 6.6 | i | -1.1 | x | x | x
CC(O)CCC(=O)NCCNC(=O)CCC(C)O (configuration not stated) | 4.2 | -1.5 | -1.6 | 1.8 | i | -0.7 | x | x | x
O=C(Nc1ccc(Cl)cc1)Nc1nnc(-c2ccncc2)s1 | 1.8 | -12.7 | 3.4 | 24.5 | + | -0.6 | 29.6 | 2.8 | -21.9
CCCSC1=N/C(=C\C=C\c2ccco2)C(=O)S1 | 17.8 | -15.3 | 3.4 | 58.9 | + | 2.9 | 4.2 | 34.1 | 6.7
Cc1cc(C)nc(NC(C)(C)C(=O)O)n1 | -2.1 | 46.7* | 3.1 | -1.4 | + | 5.8 | -8.9 | 2.6 | -4.9
